# “Also recorded” adds a separate entry of the source. Where two headings read alike, the source gives them in different places.
# T1: MMP-1 (Homo sapiens, UniProt P03956)
# T1 sequence (P03956 100-469): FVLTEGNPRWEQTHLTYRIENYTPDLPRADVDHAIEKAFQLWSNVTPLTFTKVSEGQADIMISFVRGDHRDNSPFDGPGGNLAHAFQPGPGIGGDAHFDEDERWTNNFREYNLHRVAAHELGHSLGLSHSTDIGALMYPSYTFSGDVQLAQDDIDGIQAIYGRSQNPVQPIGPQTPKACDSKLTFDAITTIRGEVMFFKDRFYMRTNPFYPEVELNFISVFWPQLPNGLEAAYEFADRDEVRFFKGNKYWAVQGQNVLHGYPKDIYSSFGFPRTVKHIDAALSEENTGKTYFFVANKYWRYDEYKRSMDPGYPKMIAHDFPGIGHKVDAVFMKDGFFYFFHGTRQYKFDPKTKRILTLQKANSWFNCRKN
# B1: HB-EGF: human recombinant heparin-binding EGF-like growth factor, soluble form (protein, UniProt Q99075 63-148, looked up)
# Heparin-binding EGF-like …: DLQEADLDLLRVTLSSKPQALATPNKEEHGKRKKKGKGLGKKRDPCLRKYKDFCIHGECKYVKELRAPSCICHPGYHGERCHGLSL
# Assays:
# Human keratinocytes [1] = assay: Keratinocyte migration after wounding; format: cell-based; conditions: for Keratinocyte migration into wound area: 3 d, antibody No. 425 10 μg/ml, AG1478 30 nM, OSU8-1 1 μM; for Block of migration relative to the control: 10 μM, Fig. 6 b
# In short: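 Human keratinocytes grown on type I collagen-coated dishes or 6-well plates. At subconfluency, switched to BHE-free medium and scraped with a wide silicone rubber scraper. Washed once to remove floating cells, then re-fed BHE-free medium with or without test compound, antibody No. 425 (10 μg/ml), AG1478 (30 nM), or test compound plus HB-EGF (20 ng/ml). Cultured 3 d at 37°C.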
# Human keratinocytes [2] = assay: Keratinocyte growth; format: cell-based; conditions: 3 d
# In short: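 Human keratinocytes kept in supplemented MCDB153. Seeded at 10^5 cells/well in 6-well plates and grown 3 d with or without test compound (1 μM), EGFR neutralizing antibody No. 425 (10 μg/ml) or AG1478 (30 nM). Values are averages of triplicate experiments.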
# EGFR = assay: Wound-induced EGFR tyrosine phosphorylation in cultured keratinocytes; format: cell-based, human; conditions: wounded keratinocytes
# In short: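 Keratinocytes grown 72 h on collagen-coated 10-cm dishes (5 × 10^5/dish). Starved 2 h in BHE-free medium ± test compound (1 μM), cycloheximide (50 μM) or HB-EGF neutralizing antibody No. 197 (10 μg/ml). Tip-scrape wounded, incubated set times at 37°C. Lysates in Triton/vanadate buffer; EGFR immunoprecipitated overnight at 4°C with protein A-Sepharose. Run on 6% SDS-PAGE, PVDF-blotted, probed, ABC/ECL detection.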
# AP-tag TGF-α [3] = assay: TPA-inducible shedding of AP-tag TGF-α in CHO transfectants; format: cell-based, human; conditions: 60 nM TPA; for Percent inhibition at 1 μM TGF-α: 1 μM inhibitor, CHO transfectants
# MMP-1 = molecular target: T1, MMP-1; assay: MMP-1 inhibition; format: biochemical
# MMP-3 = MMP-3 (Homo sapiens, UniProt P08254); assay: MMP-3 inhibition; format: biochemical; conditions: read-out: IC50 MMP-3
# Chain of MMP-3 (P08254 100-477, species assumed): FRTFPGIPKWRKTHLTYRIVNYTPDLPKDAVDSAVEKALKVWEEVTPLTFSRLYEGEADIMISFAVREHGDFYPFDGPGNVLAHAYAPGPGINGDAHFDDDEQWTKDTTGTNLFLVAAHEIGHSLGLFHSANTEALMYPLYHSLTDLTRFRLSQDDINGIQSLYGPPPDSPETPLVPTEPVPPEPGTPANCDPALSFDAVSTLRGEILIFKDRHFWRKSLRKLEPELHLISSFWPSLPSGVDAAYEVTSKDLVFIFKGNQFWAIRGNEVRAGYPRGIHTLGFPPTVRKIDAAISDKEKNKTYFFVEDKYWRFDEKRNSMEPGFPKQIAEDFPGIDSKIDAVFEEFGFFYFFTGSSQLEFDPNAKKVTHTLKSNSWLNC
# MMP-9 = MMP-9 (Homo sapiens, UniProt P14780); assay: MMP-9 inhibition; format: biochemical; conditions: read-out: IC50 MMP-9
# Chain of MMP-9 (P14780 94-707, species assumed): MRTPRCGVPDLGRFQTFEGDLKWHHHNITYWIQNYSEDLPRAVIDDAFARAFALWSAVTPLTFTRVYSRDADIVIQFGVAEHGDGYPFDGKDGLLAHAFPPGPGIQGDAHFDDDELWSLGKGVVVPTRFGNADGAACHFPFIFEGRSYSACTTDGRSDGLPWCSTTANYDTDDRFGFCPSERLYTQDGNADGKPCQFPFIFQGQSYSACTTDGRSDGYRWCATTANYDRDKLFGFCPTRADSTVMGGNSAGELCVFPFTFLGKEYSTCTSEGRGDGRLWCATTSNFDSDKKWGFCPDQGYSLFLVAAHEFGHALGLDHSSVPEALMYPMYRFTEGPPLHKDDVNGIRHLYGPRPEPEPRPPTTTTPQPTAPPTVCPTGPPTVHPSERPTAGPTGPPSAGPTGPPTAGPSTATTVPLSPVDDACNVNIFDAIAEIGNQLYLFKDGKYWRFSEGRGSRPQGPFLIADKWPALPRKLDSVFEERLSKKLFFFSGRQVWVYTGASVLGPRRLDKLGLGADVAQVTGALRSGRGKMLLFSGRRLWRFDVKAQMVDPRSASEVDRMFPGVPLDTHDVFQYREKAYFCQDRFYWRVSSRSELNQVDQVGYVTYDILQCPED
# AP-tag HB-EGF [4] = assay: TPA-inducible shedding of AP-tag HB-EGF in CHO transfectants; format: cell-based, human; conditions: 60 nM TPA
# AP-tag AR [5] = assay: TPA-inducible shedding of AP-tag AR in CHO transfectants; format: cell-based, human; conditions: 60 nM TPA
# [6] = tested on: wild-type HB-EGF, TGF-α, and AR; assay: TPA-inducible shedding of wild-type ligands in CHO transfectants; format: cell-based, human; conditions: 10 μM, Fig. 2 b
# In short: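 CHO cells stably expressing untagged HB-EGF, AR or TGF-α, seeded at 2 × 10^5/6-cm dish, grown 24 h in Ham's F12/10% FCS. Surface-biotinylated with 0.1 mg/ml sulfo-NHS-biotin, 15 min on ice. Preincubated ±10 μM test compound for 10 min, then 30 min at 37°C with TPA plus compound. Ligands immunoprecipitated with specific antibodies and protein A; SDS-PAGE/Western blot, avidin-HRP/ECL detection.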
# EGFR ligands = assay: Release of soluble EGFR ligands from wounded keratinocytes; format: cell-based, human; conditions: 1 μM
# In short: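 Subconfluent keratinocytes in BHE-free medium tip-scraped in cross-stripes 5 mm apart, washed, then re-fed with or without test compound. Conditioned media collected at several times (37°C). Media added to EP170.7 cells (2 × 10^4/well) for 36 h, then [3H]thymidine (1 μCi/well) for 6 h; DNA incorporation measured. HB-EGF neutralised by preincubating with antibody No. 197 (10 μg/ml final). Four independent experiments.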
# AP-tag HB-EGF [7] = assay: Wound-induced shedding of AP-tag HB-EGF in HaCat transfectants; format: cell-based, human; conditions: 1 μM, 60 min after wounding
# AP-tag AR [8] = assay: Wound-induced shedding of AP-tag AR in HaCat transfectants; format: cell-based, human; conditions: 1 μM, 60 min after wounding
# AP-tag TGF-α [9] = assay: Wound-induced shedding of AP-tag TGF-α in HaCat transfectants; format: cell-based, human; conditions: 1 μM, 60 min after wounding
# keratinocytes [10] = assay: Juxtacrine growth factor assay; format: cell-based, human; conditions: 1 μM, Fig. 7 a
# In short: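 Keratinocytes plated at 10^5 cells/well and grown 12 h. Soluble HB-EGF/AR stripped by washing in medium containing 2 M NaCl. Cells fixed in 5% buffered formalin for 5 min, then washed in RPMI 1640/10% FCS. EP170.7 cells (10^5/well) added with [3H]thymidine for 6 h. Thymidine incorporation into EP170.7 DNA measured. Averages of triplicate experiments.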
# keratinocytes [11] = assay: Keratinocyte migration assay in a Boyden chamber; format: cell-based, human
# In short: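 Keratinocytes grown 72 h on collagen-coated dishes, detached with trypsin-EDTA for ≤1 min, resuspended at 10^5 cells/ml. Samples placed in bottom wells of a 48-well Boyden chamber: recombinant HB-EGF, or serially diluted 48-h wounded-culture conditioned medium, with test compound added top or bottom. Collagen-coated 8-μm polycarbonate membrane; 50 μl cells per top well. Ran 4 h at 37°C. Migrated cells fixed, hematoxylin-stained, counted microscopically.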
# [12] = tested on: plasminogen-deficient mice; conditions: plasminogen-deficient mice ref Lund et al. 1999; cited from earlier work
# BALB/c mice = assay: In vivo wound assay, full-thickness wounds in mice; conditions: HB-EGF 5 μg/ml in addition to 10 mM OSU8-1, day 6
# In short: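 Female BALB/c mice, 8 wk old, housed singly, anaesthetised with diethylether. Two 6-mm full-thickness punch wounds on the back, left open. Each wound received 500 μl daily for 5 d. One side got vehicle (1.5% carboxymethylcellulose in sterile PBS). The other got 10 mM test compound (n = 10) or test compound plus 5 μg/ml HB-EGF (n = 5). Wounds excised day 6, formalin-fixed, sectioned anterior-posterior, anti-cytokeratin stained.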
molecule,measurement,setting,value
"COc1cc2ncnc(Nc3cccc(Cl)c3)c2cc1OC [AG1478, reference compound]",Keratinocyte migration into wound area,Human keratinocytes [1],suppressed
same,"Proliferation, % of the control","Human keratinocytes [2]; antibody No. 425 10 μg/ml, AG1478 30 nM",10–15 % of the control
"C[C@@H]1C[C@@H]([C@H](O)CC2CC(=O)NC(=O)C2)C(=O)[C@@H](C)C1 [Cycloheximide, cycloheximide]",EGFR activation induced by wounding,EGFR; 50 μM,failed to abrogate; also recorded: did not abrogate
"CNC(=O)[C@H](Cc1cccc2ccccc12)NC(=O)[C@@H](CC(=O)NO)CC(C)C [OSU7-6, [4-(N-hydroxyamino)-2R-isobutylsuccinyl]-L-3-(1-naphthyl)-alanine-N-methylamide]",Percent inhibition at 1 μM TGF-α,AP-tag TGF-α [3]; 30 min,5%
same,IC50,MMP-1; read-out: IC50 MMP-1,0.35 nM
same,IC50,MMP-3,2 nM
same,IC50,MMP-9,0.4 nM
same,Block of migration relative to the control,Human keratinocytes [1],~70%
"CNC(=O)[C@H](Cc1cccc2c1CCCC2)NC(=O)[C@H](CC(C)C)[C@H](C)C(=O)NO [OSU8-1, [4-(N-hydroxyamino)-2R-isobutyl-3S-methylsuccinyl]-L-3-(5,6,7,8-tetra-hydro-1-naphthyl)alanine-N-methylamide]",Block of shedding of AP-tag HB-EGF,"AP-tag HB-EGF [4]; 1 μM, Fig. 2 a",markedly blocked
same,Block of TPA-inducible shedding of AP-tag HB-EGF,"AP-tag HB-EGF [4]; 10 μM, Fig. 2 a",significantly blocked
same,Percent inhibition at 1 μM AR,"AP-tag AR [5]; 1 μM inhibitor, 30 min, CHO transfectants",70%
same,Block of shedding of AP-tag AR,"AP-tag AR [5]; 1 μM, Fig. 2 a",markedly blocked
same,Block of TPA-inducible shedding of AP-tag AR,"AP-tag AR [5]; 10 μM, Fig. 2 a",significantly blocked
same,Block of shedding of AP-tag TGF-α,"AP-tag TGF-α [3]; 1 μM, Fig. 2 a",partially blocked
same,Block of TPA-inducible shedding of AP-tag TGF-α,"AP-tag TGF-α [3]; 10 μM, Fig. 2 a",significantly blocked
same,IC50,MMP-1; read-out: IC50 MMP-1,0.3 nM
same,IC50,"MMP-1; read-out: IC50s for all three MMPs, range across MMP-1, MMP-3 and MMP-9",0.3 to 2.9 nM
same,IC50,MMP-3,2.9 nM
same,IC50,MMP-9,0.3 nM
same,"TPA-inducible shedding of wild-type HB-EGF, TGF-α, and AR",[6],abrogation
same,Release of EGFR ligands after wounding,EGFR ligands,abrogated completely
same,EGFR activation after wounding,EGFR; 1 μM,abrogated completely
same,Inhibition of wound-induced shedding of AP-tag HB-EGF,AP-tag HB-EGF [7],effective at inhibiting
same,Inhibition of wound-induced shedding of AP-tag AR,AP-tag AR [8],effective at inhibiting
same,Effect on wound-induced AP-tag TGF-α shedding,AP-tag TGF-α [9],no effect
same,Keratinocyte migration into wound area,Human keratinocytes [1],significantly suppressed
same,Inhibition of cell growth,"Human keratinocytes [2]; 1 μM, Fig. 7 b",~50%
same,Juxtacrine growth activity of keratinocytes,keratinocytes [10],slightly upregulated
same,Fold less potent at promoting migration: conditioned medium collected in the presence of OSU8-1,"keratinocytes [11]; 48-h conditioned medium of wounded keratinocytes, 1 μM OSU8-1, Fig. 7 d",~30 fold
same,Effect on migration of keratinocytes induced by conditioned medium,"keratinocytes [11]; various concentrations of OSU8-1 added to the conditioned medium, Fig. 7 e",no effect
"COc1ccc(S(=O)(=O)N2Cc3cc(O)c(O)cc3CC2C(=O)NO)cc1 (centres unmarked) [OSU9-6, [6,7-dihydroxy-3-(N-hydroxycarbamoyl)-2-(4-methoxybenzenesulfonyl)-1,2,3,4-tetrahydroisoquinoline]]",Percent inhibition at 1 μM TGF-α,AP-tag TGF-α [3]; 30 min,5%
same,Block of migration relative to the control,Human keratinocytes [1],~70%
"CCCCCCCCCCCCCC(=O)O[C@@H]1[C@@H](C)[C@@]2(O)[C@@H](C=C(CO)C[C@]3(O)C(=O)C(C)=C[C@@H]23)[C@@H]2C(C)(C)[C@]12OC(C)=O [TPA, 12-O-tetradecanoylphorbol-13-acetate, reference compound]",Induction of shedding of AP-tag HB-EGF,AP-tag HB-EGF [4]; 30 min,induced the shedding
same,Induction of shedding of AP-tag AR,AP-tag AR [5]; 30 min,less effective
same,Induction of shedding of AP-tag TGF-α,AP-tag TGF-α [3]; 30 min,induced the shedding
CNC(=O)[C@H](Cc1c[nH]c2ccccc12)NC(=O)[C@@H](CC(=O)NO)CC(C)C [galardin],Wound healing,[12],completely arrested
B1,Concentration of maximal stimulation of keratinocyte migration,"keratinocytes [11]; recombinant HB-EGF, Boyden chamber, Fig. 7 c",10 ng/mL
same,Keratinocyte migration and regeneration of the epidermis,BALB/c mice,completely restored

# Source: article PMC2192647 (The Journal of Cell Biology, 2000)
